The source of these data is article PMC3304100 (Molecular Pharmaceutics, 2011).

Each structure is given as a SMILES string.

Series [1] has as its system rat gut wall. As to the kind of experiment: In situ single-pass intestinal perfusion in rats. The series is classed as in vivo. Conditions: pH 5.5, n=4, metoprolol co-perfused as reference. The essentials:
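Fasted (12–18 h) male Wistar rats (250–280 g), ketamine-xylazine im. ~10 cm jejunal, mid-intestinal or ileal segment cannulated and perfused at 0.18 ml/min with pH 5.5 MES buffer, 290 mosm/l, containing phenol red and metoprolol. Drug concentration = highest oral dose/250 ml. After 1 h to steady state, outlet sampled every 10 min for 1 h; HPLC. Peff by plug-flow model, water-flux corrected, R 0.2 cm.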

For series [2] the following is noted: cited from earlier work.
Series [3] has as its target T1, hPepT1 (Homo sapiens, UniProt P46059).
T1 sequence (P46059 1-708): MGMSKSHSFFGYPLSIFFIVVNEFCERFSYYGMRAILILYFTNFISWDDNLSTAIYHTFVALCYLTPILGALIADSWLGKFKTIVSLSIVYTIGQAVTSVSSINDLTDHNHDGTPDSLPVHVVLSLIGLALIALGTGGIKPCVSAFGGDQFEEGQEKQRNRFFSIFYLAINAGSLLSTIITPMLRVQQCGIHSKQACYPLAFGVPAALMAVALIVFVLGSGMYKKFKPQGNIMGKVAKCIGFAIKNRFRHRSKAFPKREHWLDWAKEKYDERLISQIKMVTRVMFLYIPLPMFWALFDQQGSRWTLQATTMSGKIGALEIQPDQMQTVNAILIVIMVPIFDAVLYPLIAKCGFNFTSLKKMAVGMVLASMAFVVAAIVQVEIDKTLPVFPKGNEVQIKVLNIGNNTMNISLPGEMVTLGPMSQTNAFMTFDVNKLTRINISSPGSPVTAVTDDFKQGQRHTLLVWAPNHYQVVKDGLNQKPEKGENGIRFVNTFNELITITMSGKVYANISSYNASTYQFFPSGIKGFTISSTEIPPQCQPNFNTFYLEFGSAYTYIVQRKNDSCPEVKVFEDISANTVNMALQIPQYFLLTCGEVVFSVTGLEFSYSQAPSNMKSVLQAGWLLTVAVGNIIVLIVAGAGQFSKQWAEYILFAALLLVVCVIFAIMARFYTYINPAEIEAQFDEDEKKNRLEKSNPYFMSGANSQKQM
Nature of the series: Uptake in hPepT1 transfected vs non-transfected HeLa cells. The series is classed as cell-based. Conditions: 1mM, pH 6.0, 45 min, 37°C, n=3. The essentials: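 HeLa cells transduced with hPepT1-carrying adenovirus and used two days post-infection; non-transfected HeLa cells served as control. Cells were washed with pH 6.0 uptake buffer, then exposed to test compound (1mM) in uptake buffer at 37°C for 45 min and washed ice-cold. They were extracted in methanol:water (50:50) for 1 h at room temperature, and the supernatant was filtered and quantified by LC-MS. Sample protein was measured by DC assay against a BSA standard.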

Consider `CC(=O)N[C@H]1[C@H]([C@H](O)[C@H](O)CO)OC(C(=O)O)=C[C@@H]1N=C(N)N` [Zanamivir], for which the “Effective permeability (Peff), in words” value in series [1] is on record as “absolutely no permeability”. The Absolute oral availability result in series [2] was “approximately 2%”.

For the compound `CC(C)[C@H](N)C(=O)OCCOCn1cnc2c(=O)[nH]c(N)nc21` [Valacyclovir], in series [3], the “Uptake in HeLa/hPepT1 cells compared to non-transfected HeLa cells” value is reported as ~ 5 fold.
